Tests used:
SiHa [1] = experiment: Antitumor activity against human SiHa cells xenografted in CD1-Foxn1nu/nu nude mouse assessed as log10 clonogens/g tumor at 42 umol/kg, iv administered 5 mins after irradiated with gamma-15 Gy measured after 18 hrs (reference value: 5.34 +/- 0.04 to 5.73 +/- 0.15 no unit); assay type: functional
SiHa [2] = experiment: Antitumor activity against human SiHa cells xenografted in CD1-Foxn1nu/nu nude mouse assessed as log10 clonogens/g tumor at 42 umol/kg, iv measured after 18 hrs (reference value: 7.15 +/- 0.01 to 7.62 +/- 0.2 no unit); assay type: functional
SiHa [3] = experiment: Antitumor activity against human SiHa cells xenografted in CD1-Foxn1nu/nu nude mouse assessed as hypoxic log10 cell kill at 42 umol/kg, iv administered 5 mins after irradiated with gamma-15 Gy measured after 18 hrs; assay type: functional
How it was run: (§1)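 Male nude mice bearing subcutaneous SiHa tumours, from 10⁷ cultured cells, randomised at a mean diameter of 8–10 mm. Phosphate given iv in phosphate-buffered saline with 4 equiv sodium bicarbonate, 5 min after whole-body cobalt-60 15 Gy. Tumours excised 18 h later for clonogenic assay (log10 clonogens/g), 5 mice per group. Hypoxic log cell kill = radiation + drug versus radiation alone; ANOVA with Holm-Sidak.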

SiHa [4] = experiment: Cytotoxicity against human SiHa cells assessed as reduction in cell density compound treated for 4 hrs under oxic condition measured after 5 days by sulforhodamine B assay; assay type: functional, cell-based
How it was run: (§2)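 Log-phase monolayers exposed to drug for 4 h under aerobic (20% O₂) or anoxic (<20 ppm O₂) conditions, then stained with sulforhodamine B 5 days later. IC50 interpolated as the concentration cutting cell density to 50% of same-plate controls; mean of 3–6 experiments.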

HT-29 [5] = experiment: Cytotoxicity against human HT29 cells assessed as reduction in cell density compound treated for 4 hrs under hypoxic condition measured after 5 days by sulforhodamine B assay; assay type: functional, cell-based; how it was run: as §2
HT-29 [6] = experiment: Ratio IC50 for human HT29 cells under oxic condition to IC50 for human HT29 cells under hypoxic condition; assay type: functional
How it was run: (§3)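 Oxic IC50 divided by hypoxic IC50 (4 h exposure at 20% O₂ vs <20 ppm O₂, sulforhodamine B read-out 5 days later), taken as means of intraexperiment ratios over 2–6 experiments.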

SiHa [7] = experiment: Ratio IC50 for human SiHa cells under oxic condition to IC50 for human SiHa cells under hypoxic condition; assay type: functional; how it was run: as §3
HT-29 [8] = experiment: Cytotoxicity against human HT29 cells assessed as reduction in cell density compound treated for 4 hrs under oxic condition measured after 5 days by sulforhodamine B assay; assay type: functional, cell-based; how it was run: as §2
SiHa [9] = experiment: Cytotoxicity against human SiHa cells assessed as reduction in cell density compound treated for 4 hrs under hypoxic condition measured after 5 days by sulforhodamine B assay; assay type: functional, cell-based; how it was run: as §2
SiHa [10] = experiment: Antitumor activity against human SiHa cells xenografted in CD1-Foxn1nu/nu nude mouse assessed as log10 clonogens/g tumor at 30 umol/kg, iv administered 5 mins after irradiated with gamma-15 Gy measured after 18 hrs (reference value: 5.34 +/- 0.04 to 5.73 +/- 0.15 no unit); assay type: functional
SiHa [11] = experiment: Antitumor activity against human SiHa cells xenografted in CD1-Foxn1nu/nu nude mouse assessed as log10 clonogens/g tumor at 30 umol/kg, iv measured after 18 hrs (reference value: 7.15 +/- 0.01 to 7.62 +/- 0.2 no unit); assay type: functional
SiHa [12] = experiment: Antitumor activity against human SiHa cells xenografted in CD1-Foxn1nu/nu nude mouse assessed as hypoxic log10 cell kill at 30 umol/kg, iv administered 5 mins after irradiated with gamma-15 Gy measured after 18 hrs; assay type: functional; how it was run: as §1
SK-OV-3 = experiment: Cytotoxicity against human SKOV3 cells under oxic condition relative to hypoxic condition; assay type: functional
HT-29 [13] = experiment: Cytotoxicity against human HT29 cells under oxic condition relative to hypoxic condition; assay type: functional
How it was run: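 Log-phase HT29 monolayers exposed to drug for 4 h under aerobic (20% O₂) or anoxic (<20 ppm O₂) conditions, then sulforhodamine B staining 5 days later. IC50 interpolated as the concentration cutting cell density to 50% of same-plate controls. Ratio = IC50(oxic)/IC50(hypoxic), taken as the mean of intraexperiment ratios over 2–6 experiments.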

[14] = Aqueous solubility of the compound; assay type: physicochemical

Compound: COc1ccc(/C=C/C(=O)N2CC(CBr)c3c2cc([N+](=O)[O-])c2cc(S(=O)(=O)NCCOP(=O)(O)O)ccc32)cc1 (configuration not stated)
- Activity (SiHa [1]): 4.5
- Activity (SiHa [2]): 7.07
- LCK (SiHa [3]): 0.87

Compound: O=C(c1cc2cc(OCCN3CCOCC3)ccc2[nH]1)N1CC(CBr)c2c1cc([N+](=O)[O-])c1cc(S(=O)(=O)NCCOP(=O)(O)O)ccc21 (configuration not stated)
- Activity (SiHa [1]): 2.6
- Activity (SiHa [2]): 6.05
- LCK (SiHa [3]): 2.8

Compound: CN(C)CCOc1ccc2[nH]c(C(=O)N3CC(CCl)c4c3cc([N+](=O)[O-])c3cc(S(=O)(=O)NCCO)ccc43)cc2c1 (configuration not stated)
- IC50 (SiHa [4]): 2000 nM
- IC50 (HT-29 [5]): 90 nM
- Ratio IC50 (HT-29 [6]): 160
- Ratio IC50 (SiHa [7]): 46
- IC50 (HT-29 [8]): 9300 nM
- IC50 (SiHa [9]): 70 nM

Compound: COc1cc2cc(C(=O)N3CC(CBr)c4c3cc([N+](=O)[O-])c3cc(S(=O)(=O)NCCO)ccc43)[nH]c2c(OC)c1OC (configuration not stated)
- IC50 (SiHa [4]): 2610 nM
- IC50 (HT-29 [5]): 1350 nM
- Ratio IC50 (HT-29 [6]): 10
- Ratio IC50 (SiHa [7]): 10
- IC50 (HT-29 [8]): 12300 nM
- IC50 (SiHa [9]): 270 nM

Compound: COc1cc2cc(C(=O)N3CC(CCl)c4c3cc([N+](=O)[O-])c3cc(S(=O)(=O)NCCOP(=O)(O)O)ccc43)[nH]c2c(OC)c1OC (configuration not stated)
- Activity (SiHa [1]): 4.96
- Activity (SiHa [2]): 7.29
- LCK (SiHa [3]): 0.55

Compound: O=C(c1cc2cc(OCCN3CCOCC3)ccc2[nH]1)N1CC(CBr)c2c1cc([N+](=O)[O-])c1cc(S(=O)(=O)NCCO)ccc21 (configuration not stated)
- IC50 (SiHa [4]): 11700 nM
- IC50 (HT-29 [5]): 440 nM
- Ratio IC50 (HT-29 [6]): 52
- Ratio IC50 (SiHa [7]): 43
- IC50 (HT-29 [8]): 22400 nM
- IC50 (SiHa [9]): 280 nM

Compound: COc1ccc(/C=C/C(=O)N2CC(CBr)c3c2cc([N+](=O)[O-])c2cc(S(=O)(=O)NCCO)ccc32)cc1 (configuration not stated)
- IC50 (SiHa [4]): 1440 nM
- IC50 (HT-29 [5]): < 100 nM
- Ratio IC50 (HT-29 [6]): >25
- Ratio IC50 (SiHa [7]): 17
- IC50 (HT-29 [8]): 2450 nM
- IC50 (SiHa [9]): 120 nM

Compound: COc1cc2cc(C(=O)N3CC(CBr)c4c3cc([N+](=O)[O-])c3cc(S(=O)(=O)NCCOP(=O)(O)O)ccc43)[nH]c2c(OC)c1OC (configuration not stated)
- Activity (SiHa [1]): 3.62
- Activity (SiHa [2]): 6.51
- LCK (SiHa [3]): 1.84

Compound: O=C(/C=C/c1ccc(OCCN2CCOCC2)cc1)N1CC(CBr)c2c1cc([N+](=O)[O-])c1cc(S(=O)(=O)NCCOP(=O)(O)O)ccc21 (configuration not stated)
- Activity (SiHa [10]): 3.78
- Activity (SiHa [11]): 7.01
- LCK (SiHa [12]): 1.56

Compound: CN(C)CCOc1ccc2[nH]c(C(=O)N3CC(CCl)c4c3cc([N+](=O)[O-])c3cc(S(N)(=O)=O)ccc43)cc2c1 (configuration not stated)
- Ratio (SK-OV-3): 275
- Ratio (HT-29 [13]): 330

Compound: CN(C)CCOc1ccc2[nH]c(C(=O)N3CC(CCl)c4c3cc([N+](=O)[O-])c3cc(S(=O)(=O)NCCOP(=O)(O)O)ccc43)cc2c1 (configuration not stated)
- solubility [14]: > 2000 µM
- Activity (SiHa [1]): 3.9
- Activity (SiHa [2]): 6.89
- LCK (SiHa [3]): 1.83

Compound: COc1cc2cc(C(=O)N3CC(CCl)c4c3cc([N+](=O)[O-])c3cc(S(=O)(=O)NCCO)ccc43)[nH]c2c(OC)c1OC (configuration not stated)
- IC50 (SiHa [4]): 13000 nM
- IC50 (HT-29 [5]): 11000 nM
- Ratio IC50 (HT-29 [6]): 2.1
- Ratio IC50 (SiHa [7]): 16
- IC50 (HT-29 [8]): 28000 nM
- IC50 (SiHa [9]): 3500 nM

Compound: O=C(/C=C/c1ccc(OCCN2CCOCC2)cc1)N1CC(CBr)c2c1cc([N+](=O)[O-])c1cc(S(=O)(=O)NCCO)ccc21 (configuration not stated)
- IC50 (SiHa [4]): 2720 nM
- IC50 (HT-29 [5]): 80 nM
- Ratio IC50 (HT-29 [6]): 286
- Ratio IC50 (SiHa [7]): 41
- IC50 (HT-29 [8]): 11200 nM
- IC50 (SiHa [9]): 90 nM
